# Tests used:
# Format in all cases: functional
# [1] = tested on: TK-10; assay: Cytotoxicity against human TK10 cells
# Outline: (§1)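 Cell line run as part of the 60-cell-line screening panel; growth inhibition was reported as a GI50 for each line.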
# [2] = tested on: NCI-H460; assay: Cytotoxicity against human NCI-H460 cells
# Outline: (§2)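 Tested in a 60-cell-line human tumor panel screen; the read-out is growth inhibition, reported as GI50 for each cell line.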
# [3] = tested on: SF-268; assay: Cytotoxicity against human SF268 cells; outline: as §2
# [4] = tested on: SF-539; assay: Cytotoxicity against human SF539 cells; outline: as §2
# [5] = tested on: HCT-116; assay: Cytotoxicity against human HCT116 cells; outline: as §2
# [6] = tested on: HT-29; assay: Cytotoxicity against human HT-29 cells; outline: as §2
# [7] = Cytotoxicity against human HCT15 cells; outline: as §2
# [8] = Cytotoxicity against human OVCAR5 cells; outline: as §2
# [9] = tested on: DU-145; assay: Cytotoxicity against human DU145 cells; outline: as §2
# [10] = tested on: CCRF-CEM; assay: Cytotoxicity against human CCRF-CEM cells
# [11] = tested on: NCI-H322M; assay: Cytotoxicity against human NCI-H322M cells; outline: as §2
# [12] = tested on: MCF7; assay: Cytotoxicity against human MCF7 cells; outline: as §2
# [13] = tested on: MOLT-4; assay: Cytotoxicity against human MOLT4 cells; outline: as §2
# [14] = Cytotoxicity against human OVCAR4 cells; outline: as §2
# [15] = tested on: SR; assay: Cytotoxicity against human SR cells; outline: as §1
# [16] = tested on: SK-MEL-5; assay: Cytotoxicity against human SK-MEL-5 cells; outline: as §2
# [17] = tested on: ACHN; assay: Cytotoxicity against human ACHN cells; outline: as §2
# [18] = tested on: PC-3; assay: Cytotoxicity against human PC3 cells; outline: as §2
# [19] = tested on: SK-MEL-2; assay: Cytotoxicity against human SK-MEL-2 cells; outline: as §2
# [20] = tested on: HOP-62; assay: Cytotoxicity against human HOP62 cells; outline: as §2
# [21] = tested on: COLO 205; assay: Cytotoxicity against human COLO205 cells; outline: as §2
# [22] = tested on: HCC 2998; assay: Cytotoxicity against human HCC2998 cells; outline: as §2
# [23] = tested on: KM12; assay: Cytotoxicity against human KM12 cells; outline: as §2
# [24] = Cytotoxicity against human UACC257 cells; outline: as §1
# [25] = tested on: SNB-75; assay: Cytotoxicity against human SNB75 cells; outline: as §1
# [26] = tested on: CAKI-1; assay: Cytotoxicity against human Caki1 cells; outline: as §2
# [27] = tested on: LOX IMVI; assay: Cytotoxicity against human LOXIMVI cells; outline: as §2
# [28] = tested on: BT-549; assay: Cytotoxicity against human BT549 cells; outline: as §2
# [29] = tested on: SF-295; assay: Cytotoxicity against human SF295 cells; outline: as §2
# [30] = tested on: U-251; assay: Cytotoxicity against human U251 cells; outline: as §1
# [31] = tested on: 786-0; assay: Cytotoxicity against human 786-0 cells; outline: as §2
# [32] = tested on: MDA-MB-231; assay: Cytotoxicity against human MDA-MB-231 cells; outline: as §2
# [33] = Cytotoxicity against human UACC62 cells; outline: as §1
# [34] = Cytotoxicity against human NCI-ADR-RES cells; outline: as §2
# [35] = tested on: T47D; assay: Cytotoxicity against human T47D cells; outline: as §1
# [36] = tested on: IGROV-1; assay: Cytotoxicity against human IGROV1 cells; outline: as §2
# [37] = tested on: SK-OV-3; assay: Cytotoxicity against human SKOV3 cells; outline: as §2
# [38] = tested on: A498; assay: Cytotoxicity against human A498 cells; outline: as §2
# [39] = tested on: SN12C; assay: Cytotoxicity against human SN12C cells; outline: as §2
# [40] = tested on: A549; assay: Cytotoxicity against human A549 cells; outline: as §2
# [41] = tested on: MDA-MB-435; assay: Cytotoxicity against human MDA-MB-435 cells; outline: as §2
# [42] = tested on: SNB-19; assay: Cytotoxicity against human SNB19 cells; outline: as §2
# [43] = tested on: HL-60(TB); assay: Cytotoxicity against human HL-60(TB) cells
# Outline: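 Tested within the NCI 60-cell-line screen, with GI50 as the read-out. Values are the average of two independent experiments. The lowest concentration tested was 10 nM.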
# [44] = read-out: pLC50 (the source's name) (converted)
compound,measurement,setting,value
COc1cc(/C=C/c2cc(OC)c3ccn(C)c3c2)cc2c1O[C@]1(C)CC[C@@H](O)C(C)(C)[C@H]1C2,GI50,[1],3.16 µM
same,LC50,[1],> 100 µM
same,TGI,[1]; read-out: pTGI (converted),93.3 µM
same,GI50,[2],1.07 µM
same,CC50,[2]; [44],61.7 µM
same,TGI,[2]; read-out: pTGI (converted),12 µM
same,GI50,[3],2.09 µM
same,CC50,[3]; [44],> 100 µM
same,TGI,[3]; read-out: pTGI (converted),69.2 µM
same,GI50,[4],0.214 µM
same,CC50,[4]; [44],57.5 µM
same,TGI,[4]; read-out: pTGI (converted),5.5 µM
same,GI50,[5],1.23 µM
same,CC50,[5]; [44],51.3 µM
same,TGI,[5]; read-out: pTGI (converted),15.1 µM
same,GI50,[6],1.26 µM
same,CC50,[6]; [44],43.7 µM
same,TGI,[6]; read-out: pTGI (converted),5.62 µM
same,GI50,[7]; HCT-15,1.15 µM
same,CC50,"[7]; HCT-15, read-out: pLC50 (the source's name) (converted)",64.6 µM
same,TGI,"[7]; HCT-15, read-out: pTGI (converted)",6.31 µM
same,GI50,[8]; OVCAR-5,4.57 µM
same,CC50,"[8]; OVCAR-5, read-out: pLC50 (the source's name) (converted)",> 100 µM
same,TGI,"[8]; OVCAR-5, read-out: pTGI (converted)",38 µM
same,GI50,[9],2.45 µM
same,LC50 (50% lethal concentration),[9],> 100 µM
same,TGI,[9]; read-out: pTGI (converted),66.1 µM
same,GI50,[10],0.457 µM
same,CC50,[10]; [44],> 100 µM
same,TGI,[10]; read-out: pTGI (converted),9.33 µM
same,GI50,[11],18.2 µM
same,CC50,[11]; [44],> 100 µM
same,TGI,[11]; read-out: pTGI (converted),> 100 µM
same,GI50,[12],1.51 µM
same,LC50,[12],66.1 µM
same,TGI,[12]; read-out: pTGI (converted),14.5 µM
same,GI50,[13],0.437 µM
same,CC50,[13]; [44],> 100 µM
same,TGI,[13]; read-out: pTGI (converted),8.51 µM
same,GI50,[14]; OVCAR-4,3.89 µM
same,CC50,"[14]; OVCAR-4, read-out: pLC50 (the source's name) (converted)",> 100 µM
same,GI50,[15],0.513 µM
same,CC50,[15]; [44],> 100 µM
same,TGI,[15]; read-out: pTGI (converted),> 100 µM
same,GI50,[16],0.513 µM
same,CC50,[16]; [44],2.24 µM
same,TGI,[16]; read-out: pTGI (converted),1.07 µM
same,GI50,[17],1 µM
same,LC50 (concentration killing 50% of cells),[17],> 100 µM
same,TGI,[17]; read-out: pTGI (converted),87.1 µM
same,GI50,[18],0.692 µM
same,LC50,[18],> 100 µM
same,TGI,[18]; read-out: pTGI (converted),83.2 µM
same,GI50,[19],0.851 µM
same,CC50,[19]; [44],> 100 µM
same,TGI,[19]; read-out: pTGI (converted),20.4 µM
same,GI50,[20],0.617 µM
same,CC50,[20]; [44],28.8 µM
same,TGI,[20]; read-out: pTGI (converted),3.8 µM
same,GI50,[21],1.38 µM
same,CC50,[21]; [44],6.61 µM
same,TGI,[21]; read-out: pTGI (converted),3.02 µM
same,GI50,[22],5.25 µM
same,CC50,[22]; [44],75.9 µM
same,TGI,[22]; read-out: pTGI (converted),25.1 µM
same,GI50,[23],2 µM
same,CC50,[23]; [44],41.7 µM
same,TGI,[23]; read-out: pTGI (converted),11.2 µM
same,GI50,[24]; UACC-257,2.45 µM
same,CC50,"[24]; UACC-257, read-out: pLC50 (the source's name) (converted)",> 100 µM
same,TGI,"[24]; UACC-257, read-out: pTGI (converted)",35.5 µM
same,GI50,[25],0.363 µM
same,CC50,[25]; [44],> 100 µM
same,TGI,[25]; read-out: pTGI (converted),11.5 µM
same,GI50,[26],0.692 µM
same,LC50,[26],> 100 µM
same,TGI,[26]; read-out: pTGI (converted),4.79 µM
same,GI50,[27],1.62 µM
same,CC50,[27]; [44],79.4 µM
same,TGI,[27]; read-out: pTGI (converted),17 µM
same,GI50,[28],2.82 µM
same,CC50,[28]; [44],> 100 µM
same,TGI,[28]; read-out: pTGI (converted),30.9 µM
same,GI50,[29]; read-out: GI50,0.17 µM
same,GI50,[29]; read-out: pGI50 (converted),0.17 µM
same,CC50,[29]; [44],7.08 µM
same,TGI,[29]; read-out: pTGI (converted),0.537 µM
same,GI50,[30],0.355 µM
same,CC50,[30]; [44],69.2 µM
same,TGI,[30]; read-out: pTGI (converted),15.5 µM
same,GI50,[31],0.214 µM
same,LC50 (concentration killing 50% of cells),[31],> 100 µM
same,TGI,[31]; read-out: pTGI (converted),2.4 µM
same,GI50,[32],1.48 µM
same,LC50,[32],> 100 µM
same,TGI,[32]; read-out: pTGI (converted),33.9 µM
same,GI50,[33]; UACC-62,0.355 µM
same,CC50,"[33]; UACC-62, read-out: pLC50 (the source's name) (converted)",23.4 µM
same,TGI,"[33]; UACC-62, read-out: pTGI (converted)",2.19 µM
same,GI50,[34],6.46 µM
same,CC50,[34]; [44],> 100 µM
same,TGI,[34]; read-out: pTGI (converted),> 100 µM
same,GI50,[35],4.37 µM
same,CC50,[35]; [44],> 100 µM
same,TGI,[35]; read-out: pTGI (converted),38.9 µM
same,GI50,[36],2.24 µM
same,CC50,[36]; [44],95.5 µM
same,TGI,[36]; read-out: pTGI (converted),45.7 µM
same,GI50,[37],2.57 µM
same,LC50,[37],> 100 µM
same,TGI,[37]; read-out: pTGI (converted),> 100 µM
same,GI50,[38],0.407 µM
same,CC50,[38]; [44],> 100 µM
same,TGI,[38]; read-out: pTGI (converted),8.13 µM
same,GI50,[39],6.03 µM
same,LC50,[39],> 100 µM
same,TGI,[39]; read-out: pTGI (converted),> 100 µM
same,GI50,[40],1.91 µM
same,CC50,[40]; [44],> 100 µM
same,TGI,[40]; read-out: pTGI (converted),> 100 µM
same,GI50,[41],1.02 µM
same,CC50,[41]; [44],91.2 µM
same,TGI,[41]; read-out: pTGI (converted),20.9 µM
same,GI50,[42],1.38 µM
same,CC50,[42]; [44],> 100 µM
same,TGI,[42]; read-out: pTGI (converted),> 100 µM
same,GI50,[43],1.2 µM
same,CC50,[43]; [44],> 100 µM
same,TGI,[43]; read-out: pTGI (converted),38.9 µM

# Reference: ChEMBL document CHEMBL3232844, “Synthesis and structure activity relationships of schweinfurthin indoles” (2014)
